The values below come from ChEMBL document CHEMBL1949516, “Synthesis and antimycobacterial evaluation of N-substituted 3-aminopyrazine-2,5-dicarbonitriles” (Bioorg Med Chem Lett, 2012).

Values after ≈ are worked out from the molar mass of the structure shown. Where only a bound is given, the exact number is not on record here.

Data set [1] has as its system Mycobacterium tuberculosis. Nature of the data set: Antimycobacterial activity against Mycobacterium tuberculosis H37Rv CNCTC My 331/88 after 14 days by microdilution panel method. The data set is classed as functional. The following applies: H37Rv CNCTC My 331/88, 336 h. The procedure, abridged: (§1)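 Compounds dissolved in DMSO, diluted in Šula's semisynthetic medium in microdilution panels. Cultures grown in Šula's medium, pH 5.5, 37 °C. After 14 days incubation, activity read visually as MIC (µg/mL), also converted to µmol/L. Pyrazinamide run as standard.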

Data set [2] can be described thus: Partition coefficient, log k of the compound. The data set is classed as physicochemical. To be noted: octanol/water. An outline of the steps:
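Capacity factor k measured by isocratic RP-HPLC on an end-capped non-polar C18 column, with methanol as organic modifier in the mobile phase. Value given as log k and used as a lipophilicity index converted to the logP scale.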

Data set [3] concerns Mycobacterium avium. The data set is described as follows: Antimycobacterial activity against Mycobacterium avium CNCTC My 152/73 after 14 days by microdilution panel method. The data set is classed as functional. The following applies: CNCTC My 152/73, 336 h. The procedure, abridged:
as §1
On the technique in general: Broth dilution looks for growth in wells or tubes with falling amounts of substance.

The test system of data set [4] is Mycobacterium avium. The data set is described as follows: Antimycobacterial activity against Mycobacterium avium CNCTC My 80/72 after 14 days by microdilution panel method. In kind it is functional. To be noted: CNCTC My 80/72, 336 h. An outline of the steps: as §1
Data set [5] has as its system Mycobacterium kansasii. The data set is described as follows: Antimycobacterial activity against Mycobacterium kansasii CNCTC My 235/80 after 6 days by microdilution panel method. In kind it is functional. To be noted: CNCTC My 235/80, 144 h. An outline of the steps:
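Microdilution panel; compounds dissolved in DMSO and diluted with Šula's semisynthetic medium. Cultures grown in Šula's semisynthetic medium, pH 5.5, 37 °C. After 6 days of incubation, MIC (µg/mL) read visually. MICs also converted to molar units (µmol/L). PZA run as standard.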

Data set [6] in a line: Aqueous solubility of the compound. The data set is classed as physicochemical. To be noted: buffer.

Broadly, the MIC is the lowest concentration found to suppress growth. Low values mean a more susceptible organism, high ones a less susceptible organism. `N#Cc1cnc(C#N)c(Cl)n1`: the MIC in data set [1] was 25 µg/mL (≈ 152 µM); in data set [3], 100 µg/mL (≈ 608 µM); in data set [4] it was 100 µg/mL (≈ 608 µM); in data set [5], above 200 µg/mL. Further, the “log K” value in data set [2] was 0.5792.
Turning to `CNc1nc(C#N)cnc1C#N`, the MIC in data set [1] is 100 µg/mL (≈ 628 µM); in data set [3], above 200 µg/mL; in data set [4], above 200 µg/mL; in data set [5], 100 µg/mL (≈ 628 µM). The “log K” value in data set [2] is on record as 0.5859.
`CCNc1nc(C#N)cnc1C#N`: the MIC is 100 µg/mL (≈ 577 µM) in data set [1], above 200 µg/mL in data set [3], above 200 µg/mL in data set [4] and 200 µg/mL (≈ 1150 µM) in data set [5]. Moreover, the “log K” value in data set [2] came out at 0.6146.
For the compound `CCCNc1nc(C#N)cnc1C#N`, the MIC in data set [1], in data set [3], in data set [4] and in data set [5] was 200 µg/mL (≈ 1070 µM) each time. For the same compound, the “log K” value in data set [2] worked out at 0.6497.
On to `CCCCNc1nc(C#N)cnc1C#N`, for which the MIC in data set [1], in data set [3], in data set [4] and in data set [5] was 100 µg/mL (≈ 497 µM) throughout. In data set [2], the “log K” value was 0.7088.
Take `CCCCCNc1nc(C#N)cnc1C#N`: the MIC in data set [1] was 50 µg/mL (≈ 232 µM); in data set [3], 100 µg/mL (≈ 465 µM); in data set [4], 100 µg/mL (≈ 465 µM); in data set [5], 100 µg/mL (≈ 465 µM). Further, in data set [2], the “log K” value is 0.7901.
With `CCCCCCNc1nc(C#N)cnc1C#N`, the MIC in data set [1] turned out to be 25 µg/mL (≈ 109 µM); in data set [3] it was 100 µg/mL (≈ 436 µM); in data set [4] it was 100 µg/mL (≈ 436 µM); in data set [5], 50 µg/mL (≈ 218 µM). The “log K” value in data set [2] is reported as 0.9133.
In the case of `CCCCCCCNc1nc(C#N)cnc1C#N`, the MIC in data set [1] was 12.5 µg/mL (≈ 51.4 µM); in data set [3] it was above 200 µg/mL; in data set [4], above 200 µg/mL; in data set [5], above 200 µg/mL. In addition, the “log K” value in data set [2] stood at 1.0243.
Turning to `CCCCCCCCNc1nc(C#N)cnc1C#N`, the minimal inhibitory concentration (MIC) in data set [1] was 25 µg/mL (≈ 97.1 µM); in data set [3], above 200 µg/mL; in data set [4], above 200 µg/mL; in data set [5], 100 µg/mL (≈ 389 µM). Also, in data set [2], the “log K” value is 1.1953.
Regarding `N#Cc1cnc(C#N)c(NC2CCCC2)n1`, the MIC in data set [1], in data set [3], in data set [4] and in data set [5] was above 200 µg/mL in each case. Further, the “log K” value in data set [2] is listed as 0.7273. In data set [6], the solubility result is given as “Insoluble”.
In the case of `N#Cc1cnc(C#N)c(NC2CCCCC2)n1`, the MIC in data set [1], in data set [3], in data set [4] and in data set [5] was above 200 µg/mL throughout. The “log K” value in data set [2] is 0.7896. In data set [6], the solubility entry is listed as “Insoluble”.
Take `N#Cc1cnc(C#N)c(NC2CCCCCC2)n1`: the minimum inhibitory concentration (MIC) in data set [1], in data set [3], in data set [4] and in data set [5] was above 200 µg/mL each time. Moreover, the “log K” value in data set [2] is 0.8789. Besides, in data set [6], the solubility entry is given as “Insoluble”.
As to `CCN(CC)c1nc(C#N)cnc1C#N`, the MIC in data set [1] is 100 µg/mL (≈ 497 µM); in data set [3], above 200 µg/mL; in data set [4], above 200 µg/mL; in data set [5], 100 µg/mL (≈ 497 µM). For the same compound, the “log K” value in data set [2] is recorded as 0.6685.
Take `CN1CCN(c2nc(C#N)cnc2C#N)CC1`: the MIC in data set [1], in data set [3], in data set [4] and in data set [5] was above 200 µg/mL each time. Also, the “log K” value in data set [2] amounted to 0.5946.
In the case of `N#Cc1cnc(C#N)c(N2CCOCC2)n1`, the MIC was 200 µg/mL (≈ 929 µM) in data set [1], above 200 µg/mL in data set [3], above 200 µg/mL in data set [4] and 200 µg/mL (≈ 929 µM) in data set [5]. Besides, the “log K” value in data set [2] is listed as 0.583.
On to `NC(=O)c1cnccn1` [PYRAZINAMIDE], for which the MIC in data set [1] was 12.5 µg/mL (≈ 102 µM); in data set [3], above 200 µg/mL; in data set [4], above 200 µg/mL; in data set [5], above 200 µg/mL. For the same compound, the “log K” value in data set [2] is 0.0514.
